For two compounds, IC50 results are on record in BindingDB's records for doi:10.1021/jm960807v (University of Florence, 1997).

This experiment concerns the target T1, 3-oxo-5-alpha-steroid 4-dehydrogenase 2 (Homo sapiens, UniProt P31213).
T1 sequence (P31213 whole entry): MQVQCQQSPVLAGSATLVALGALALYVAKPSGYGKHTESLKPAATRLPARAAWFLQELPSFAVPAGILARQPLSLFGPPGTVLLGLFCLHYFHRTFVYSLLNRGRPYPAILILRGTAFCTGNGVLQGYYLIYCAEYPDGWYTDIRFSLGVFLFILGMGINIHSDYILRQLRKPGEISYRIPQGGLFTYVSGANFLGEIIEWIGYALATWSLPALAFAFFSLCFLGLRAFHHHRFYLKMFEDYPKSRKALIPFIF
Nature of the experiment: Inhibitory activity against 5-alpha Reductase-2 on human prostate homogenates from surgically derived benign hyperplastic tissue. The essentials: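 Benign hyperplastic human prostate tissue, stored at -80 °C, was homogenized near 0 °C in 50 mM TRIS pH 7.4 with salts, nicotinamide and sucrose, spun at 200g, and the combined supernatants were used. Homogenate (0.1 mg protein) was incubated with 30 nM testosterone (9% [3H]) and 0.3 mM NADPH for 30 min at 37 °C, with the inhibitor added alongside the substrate. Inhibitor range was 10⁻¹⁰–10⁻⁵ M. DHT conversion was read by TLC and scintillation, in duplicate.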

As a reminder, the IC50 is the concentration needed to halve the response being measured. Read a low IC50 as higher potency. `C[C@]12CCC3=C4C(=O)CCN=C4CCC3[C@@H]1CCC2=O` (some centres not stated): the IC50 is more than 100 µM. With `C[C@]12CC=C3[C@@H](CCC4=CC(=O)CCN43)C1CCC2=O` (some centres not stated), the midpoint of inhibition, the IC50, lay at 4.6 µM.
